Screening data (PubChem BioAssay)
A selection: hits, their analogues and other compounds. The true share with any hit is near 2.2%.
BaF3 tox: counter-screen for JAK2V617F inhibitors: parental Ba/F3 viability inhibitors; hit rate 1.1% among 220,000; inhibition, % at 5.6 µM; CellTiter-Glo ATP luminescence; AID 1486;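 active = inhibition above a per-campaign cutoff, the mean inhibition of all tested compounds plus 3 SD, cut at about 27% in these data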;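 also: 0% = DMSO wells and 100% = JAK Inhibitor I control wells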
b-catenin transl: alters nuclear translocation of beta-catenin in HeLa cells; hit rate 0.3% among 190,000; immunofluorescence imaging; nuclear translocation activity, % at 5 µM;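 active = nuclear translocation activity above 50% at 5 µM, with a well cell count of 50 or more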;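 also: per-cell ratio of nuclear to cytoplasmic median beta-catenin stain intensity; plate controls were DMSO negative control for no effect and GSK-3 inhibitor IX positive control for full effect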
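Test system: human HeLa cells, endogenous beta-catenin. Times: 24 h compound exposure, 37°C. Measured by: beta-catenin immunofluorescence imaging with DAPI.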
APP transl inh: APP translation inhibition | SH-SY5Y APP 5'UTR-luciferase reporter, luminescence | inhibition, % at 2 µM | hit rate 0.82% among 190,000 | AID 1285;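 active = inhibition above a set limit, derived from the sample mean plus 3 SD, cut at about 45% in these data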
Ba/F3 V617F tox: loss of viability in JAK2V617F-driven Ba/F3 cells. inhibition, % at 5.6 µM. hit rate 1.1% among 220,000. Ba/F3 EpoR-JAK2V617F viability, ATP luminescence. AID 1446;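 active = inhibition above the campaign mean plus 3 SD over all tested compounds, cut at about 24% in these data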;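 also: cytokine-independent growth of Ba/F3 cells driven by EpoR plus mutant JAK2; 0% = DMSO-treated cells and 100% = JAK inhibitor I control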
MT stabilizer: stabilizes microtubules in HeLa cells | HeLa tubulin immunostaining HCS, 24 h; share of cells brighter than vehicle mean+2SD | % tubulin-high responders, % at 10 µM | hit rate 0.83% among 200,000;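 active = plate Z-score above 3 for both tubulin-high and condensed-nucleus cell shares, with cell loss under 80%, at 10 µM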;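 also: anti alpha tubulin signal scored within the nucleus-defined area of each cell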
IEC-6 cytotox: kills IEC-6 intestinal cells in KLF5 counter-screen; AID 1825; IEC-6 cytotoxicity, luminescence viability; hit rate 0.78% among 290,000; inhibition, % at 5 µM; in the data active = inhibition above about 22%;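 also: 0% = plate median of test compound wells and 100% = cytotoxic reference compound wells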
Numbers without * were called inactive; . = not tested or not shown.

SMILES | BaF3 tox | b-catenin transl | APP transl inh | Ba/F3 V617F tox | MT stabilizer | IEC-6 cytotox
COc1ccc(-n2cc(-c3ccc(OC(F)F)cc3)[n+]3c2CCCCC3)cc1 | 64* | -2 | -6 | 72* | 1 | 10
Cc1ccc(/C=N\NC(=O)Cn2c(C)nc3ccccc32)o1 | 0 | 4 | -15 | 2 | 2 | -6
O=C(c1nc(-c2ccccc2)n(-c2ccccc2)n1)N1CCN(S(=O)(=O)c2ccccc2)CC1 | 0 | -3 | 9 | -3 | 3 | 3
Cc1ccc(C)c(OCC(=O)Nc2ccc3c(c2)OCO3)c1C | 0 | . | -15 | -6 | 23* | 4
O=C(c1cc(-c2ccccc2)nc2ccccc12)N1CCc2ccccc2C1 | 1 | 0 | -16 | -3 | 1 | -4
Cc1ccc(C(C)C)c(OCc2ccc(C(=O)N/N=C/c3ccc(O)cc3O)cc2)c1 | 6 | 22 | 75* | 3 | 5 | 11
COc1ccc(-c2nnc(NC(=O)c3ccc(S(=O)(=O)N4COCC4(C)C)cc3)o2)cc1 | 46* | -2 | 33 | 21 | 4 | 10
O=C(/C=C/c1ccco1)NC(=S)Nc1nc(-c2ccc(Cl)cc2)cs1 | 3 | -2 | 4 | 0 | 12* | -6
Cc1ccccc1C(=O)Nc1ccc(Cl)cn1 | 2 | -2 | -68 | -4 | 1 | -2
Nc1nonc1-c1nc2ccccc2n1Cc1ccc(Cl)cc1 | 5 | 1 | -4 | -2 | 6 | 2
Cc1ccc(S(=O)(=O)N[C@@H](C)C(=O)N2CCC(C(=O)N[C@@H](Cc3ccccc3)C(=O)O)CC2)cc1 | . | . | . | . | . | -3
N=C1/C(=C/c2cccn2CCOc2ccccc2)C(=O)N=C2SC=C(c3ccccc3)N12 | 2 | 36 | -12 | -3 | 30* | 6
COc1ccc(S(=O)(=O)Nc2cc3c(cc2C(C)=O)OCO3)cc1 | 9 | 1 | 14 | 0 | 42* | -8
COc1cccc(CNc2ccc3[nH]c(=O)[nH]c3c2)c1OCc1ccccc1F | . | . | . | . | . | -4
O=C(Cn1ccc([N+](=O)[O-])n1)N1CCCCCC1 | 6 | 2 | 9 | 3 | 1 | 2
COc1ccc(S(=O)(=O)N2CCN=C2SCc2cccc(F)c2)cc1 | . | . | . | . | . | 0
C=CCN(C(=O)CNC(=O)c1ccco1)C(C(=O)NC1CCCC1)c1ccc(OC)cc1 (centres undefined) | . | . | . | . | . | -4
COc1cccc(C(=O)NC2CC3CCCC(C2)N3Cc2ccc(C)cc2)c1 (centres undefined) | . | . | . | . | . | 6
Cc1cccc(N2CCN(C(=O)c3ccncc3)CC2C)c1 (centres undefined) | 7 | 0 | -1 | 0 | 13 | 6
Cc1ccc(S(=O)(=O)Cc2ccc(C(=O)N3CCN(c4ccc(F)cc4)CC3)o2)cc1 | 0 | . | -2 | -1 | 24* | 5
Nc1c(Cl)ncnc1N/N=C/c1ccccn1 | 6 | -1 | 92* | 5 | 3 | 9
COc1ccc(OCC(O)CNCCOc2ccccc2OC)c(C(C)(C)C)c1 (centres undefined) | . | . | . | . | . | 6
COc1ccccc1C(=O)Nc1cccc(NC(=O)c2ccccc2C)c1 | . | . | . | . | . | 0
O=S(=O)(c1ccc(Cl)cc1)c1snnc1-c1ccccc1 | 33* | . | 96* | 44* | 17* | -3
Cc1ccc(NC(=O)Nc2ccnc(-c3cccnc3)n2)cc1 | 2 | . | 83* | 3 | 2 | -3
SMILES | BaF3 tox | b-catenin transl | APP transl inh | Ba/F3 V617F tox | MT stabilizer | IEC-6 cytotox
COc1cc2c(cc1O)CC[C@@H]1[C@@H]2CC[C@]2(C)[C@@H](O)CC[C@@H]12 | 78* | 20 | 93* | 76* | . | 74*
COC(=O)c1[nH]c2ccc(F)cc2c1NS(=O)(=O)c1ccc(OC)cc1 | 61* | 40 | 89* | 81* | 23* | 52*
CCn1c(C)nc2cc(C(=O)NNC(=O)CCC3CCCC3)ccc21 | 5 | -1 | -1 | 0 | 4 | -8
CCOCCOC(=O)c1[nH]c2c(c1C)C(=O)CC(c1cccs1)C2 (centres undefined) | 80* | 63* | 93* | 80* | 13 | 87*
CC(=O)c1cccc(NC(=O)CCN2C(=O)C3C4CCC(C4)C3C2=O)c1 (centres undefined) | . | . | . | . | . | 14
CCC(C)Nc1nc(C)nc2c1oc1ccccc12 (centres undefined) | 1 | 1 | . | -2 | . | 2
CN(C)c1ccc(-c2nn3c(-c4ccc(Cl)cc4Cl)nnc3s2)cc1 | -3 | 53* | 40 | -4 | 30* | 2
Cc1ccc(N2C(N)=NC(N)=NC2(C)C)c(C)c1 | 100* | 1 | -3 | 87* | 3 | -2
CCCCN1C=CC(=C2C(=O)c3ccccc3C2=O)C=C1 | 22 | -1 | 58* | 21 | 3 | 19
CCc1ccc(NC(=O)C[n+]2cc(-c3ccc(C)cc3)n3c2CCC3)cc1 | 18 | 0 | . | 19 | . | -2
COc1cc(NC(=S)NC(=O)c2c(OC)cccc2OC)ccc1NC(=O)c1cccs1 | 4 | 1 | -10 | 0 | 21* | 1
CC(=O)NS(=O)(=O)c1ccc(NC(=O)c2oc3c(Cl)cccc3c2C)cc1 | -4 | -1 | . | -1 | . | 1
CCOc1nc2ccccc2cc1C=O | 6 | -1 | 57* | 1 | 5 | -4
Brc1ccccc1-c1nnc2sc(-c3ccc4c(c3)OCCO4)nn12 | 2 | . | -6 | 4 | 38* | 9
CCCc1cc(=O)oc2cc(OCc3ccc(C(=O)O)cc3)ccc12 | . | . | . | . | . | 15
O=C1CC(=O)Nc2cc(S(=O)(=O)Nc3ccc(F)cc3Cl)ccc2N1 | . | . | . | . | . | -3
C(#Cc1ccccc1)C[N+]1(CC#Cc2ccccc2)CCCC1 | 71* | . | -8 | 87* | 2 | 2
O=C(c1ccco1)N1CCN(Cc2ccccc2C(F)(F)F)CC1 | 4 | . | -9 | 0 | 2 | 14
CCC(=O)NC(c1ccco1)c1cc(Cl)c2cccnc2c1O (centres undefined) | 9 | 1 | -4 | 0 | 1 | -5
COc1cc(C(=O)Nc2ccc(N(C)C)cc2)cc(OC)c1OC | 3 | 36 | -47 | -1 | 26* | 7
Cc1cc(C)c2nc(C)cc(Nc3ccc(C(=O)N(C)C)cc3)c2c1 | -2 | -2 | . | -1 | . | -2
COCCn1c(SCC(=O)Nc2nc(C)c(Cl)cc2Cl)nc2ccccc21 | 5 | -2 | -9 | -2 | 1 | -2
CCCc1nc2sc3c(SCC(=O)NCc4ccco4)ncnc3c2c2c1CCC2 | 8 | 77* | -2 | -2 | 15* | -11
CCc1nc(N2CCCCC2C)c2oc3ccccc3c2n1 (centres undefined) | -1 | 114* | . | -2 | 31* | -6
CCC(C)c1ccccc1N1CC(C(=O)Nc2cccc(S(=O)(=O)N3CCOCC3)c2)CC1=O (centres undefined) | . | . | . | . | . | 5
COc1ccc(CCNC(=O)CSc2nc3ccsc3c(=O)n2CC2CCC(C(=O)O)CC2)cc1OC (centres undefined) | . | . | . | . | . | 9
COc1cc(NS(=O)(=O)c2ccc(C)cc2C)cc(OC)c1OC | 32* | 7 | 7 | 15 | 22* | 2
